Laboratory results taken from ChEMBL document CHEMBL1150693, “Structures of new dammarane-type Triterpene Saponins from the flower buds of Panax notoginseng and hepatoprotective effects of principal Ginseng Saponins” (2003).

How the values were obtained:
Assay type in all cases: functional
Conditions in all cases: route intraperitoneal
Mus musculus [1] = assay: Hepatoprotective activity against D-galactosamine/LPS-induced liver injury in ddY mouse assessed as inhibition of serum alanine transaminase level at 100 mg/kg, ip administered 1 hr before D-galactosamine/LPS challenge by Reitman-Frankel method
Method in brief: (§1)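 Male ddY mice (about 25-27 g) fasted 20 h; liver injury induced by i.p. D-GalN (350 mg/kg) plus LPS (10 µg/kg, Salmonella enteritidis) in saline. Test sample given i.p. 1 h before challenge. Blood taken from infraorbital venous plexus 10 h after D-GalN/LPS; sALT and sAST measured by Reitman-Frankel method (Karmen units). Mean ± SEM; one-way ANOVA with Dunnett's test.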

Mus musculus [2] = assay: Hepatoprotective activity against D-galactosamine/LPS-induced liver injury in ddY mouse assessed as inhibition of serum aspartate transaminase level at 100 mg/kg, ip administered 1 hr before D-galactosamine/LPS challenge by Reitman-Frankel method; method in brief: as §1
Mus musculus [3] = assay: Hepatoprotective activity against D-galactosamine/LPS-induced liver injury in ddY mouse assessed as inhibition of serum aspartate transaminase level at 50 mg/kg, ip administered 1 hr before D-galactosamine/LPS challenge by Reitman-Frankel method; method in brief: as §1
Mus musculus [4] = assay: Hepatoprotective activity against D-galactosamine/LPS-induced liver injury in ddY mouse assessed as inhibition of serum alanine transaminase level at 50 mg/kg, ip administered 1 hr before D-galactosamine/LPS challenge by Reitman-Frankel method; method in brief: as §1
Mus musculus [5] = assay: Hepatoprotective activity against D-galactosamine/LPS-induced liver injury in ddY mouse assessed as inhibition of serum aspartate transaminase level at 20 mg/kg, ip administered 1 hr before D-galactosamine/LPS challenge by Reitman-Frankel method
Method in brief: (§2)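 Male ddY mice (about 25-27 g) fasted 20 h; liver injury induced by ip D-GalN (350 mg/kg) plus LPS (10 µg/kg, Salmonella enteritidis) in saline. Sample given ip 1 h before D-GalN/LPS. Blood drawn from infraorbital venous plexus 10 h after challenge; sALT and sAST measured by Reitman-Frankel kit, in Karmen units; % inhibition reported. Means ± SEM; one-way ANOVA with Dunnett's test.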

Mus musculus [6] = assay: Hepatoprotective activity against D-galactosamine/LPS-induced liver injury in ddY mouse assessed as inhibition of serum alanine transaminase level at 20 mg/kg, ip administered 1 hr before D-galactosamine/LPS challenge by Reitman-Frankel method; method in brief: as §2

Row | SMILES | inhibition in vivo at 100 mg/kg (Mus musculus [1]) [%] | inhibition in vivo at 100 mg/kg (Mus musculus [2]) [%] | inhibition in vivo at 50 mg/kg (Mus musculus [3]) [%] | inhibition in vivo at 50 mg/kg (Mus musculus [4]) [%] | inhibition in vivo at 20 mg/kg (Mus musculus [5]) [%] | inhibition in vivo at 20 mg/kg (Mus musculus [6]) [%]
1 | CC(C)=CCC[C@](C)(O[C@@H]1O[C@H](CO)[C@@H](O)[C@H](O)[C@H]1O)[C@H]1CC[C@]2(C)[C@@H]1[C@H](O)C[C@@H]1[C@@]3(C)CC[C@H](O)C(C)(C)[C@@H]3[C@@H](O[C@@H]3O[C@H](CO)[C@@H](O)[C@H](O)[C@H]3O[C@@H]3O[C@H](CO)[C@@H](O)[C@H](O)[C@H]3O)C[C@]12C | 34 | 40 | – | – | – | –
2 | CC(C)=CCC[C@](C)(O[C@@H]1O[C@H](CO[C@@H]2O[C@H](CO)[C@@H](O)[C@H](O)[C@H]2O)[C@@H](O)[C@H](O)[C@H]1O)[C@H]1CC[C@]2(C)[C@@H]1[C@H](O)C[C@@H]1[C@@]3(C)CC[C@H](O[C@@H]4O[C@H](CO)[C@@H](O)[C@H](O)[C@H]4O[C@@H]4O[C@H](CO)[C@@H](O)[C@H](O)[C@H]4O)C(C)(C)[C@@H]3CC[C@]12C [GINSENOSIDE RB1] | 33 | 40 | – | – | – | –
3 | CC(C)=CCC[C@](C)(O[C@@H]1O[C@H](CO[C@@H]2OC[C@@H](O)[C@H](O)[C@H]2O)[C@@H](O)[C@H](O)[C@H]1O)[C@H]1CC[C@]2(C)[C@@H]1[C@H](O)C[C@@H]1[C@@]3(C)CC[C@H](O[C@@H]4O[C@H](CO)[C@@H](O)[C@H](O)[C@H]4O[C@@H]4O[C@H](CO)[C@@H](O)[C@H](O)[C@H]4O)C(C)(C)[C@@H]3CC[C@]12C [GINSENOSIDE RB3] | 91 | 80 | 72 | 77 | – | –
4 | CC(C)=CCC[C@](C)(O[C@@H]1O[C@H](CO[C@@H]2O[C@@H](CO)[C@H](O)[C@H]2O)[C@@H](O)[C@H](O)[C@H]1O)[C@H]1CC[C@]2(C)[C@@H]1[C@H](O)C[C@@H]1[C@@]3(C)CC[C@H](O[C@@H]4O[C@H](CO)[C@@H](O)[C@H](O)[C@H]4O[C@@H]4O[C@H](CO)[C@@H](O)[C@H](O)[C@H]4O)C(C)(C)[C@@H]3CC[C@]12C [GINSENOSIDE RC] | 89 | 87 | 80 | 77 | – | –
5 | CC(C)=CCC[C@](C)(O[C@@H]1O[C@H](CO)[C@@H](O)[C@H](O)[C@H]1O)[C@H]1CC[C@]2(C)[C@@H]1[C@H](O)C[C@@H]1[C@@]3(C)CC[C@H](O[C@@H]4O[C@H](CO)[C@@H](O)[C@H](O)[C@H]4O[C@@H]4O[C@H](CO)[C@@H](O)[C@H](O)[C@H]4O)C(C)(C)[C@@H]3CC[C@]12C [GINSENOSIDE RD] | 97 | 93 | – | – | – | –
6 | CC(C)=CCC[C@](C)(O[C@@H]1O[C@H](CO)[C@@H](O)[C@H](O)[C@H]1O)[C@H]1CC[C@]2(C)[C@@H]1[C@H](O)C[C@@H]1[C@@]3(C)CC[C@H](O)C(C)(C)[C@@H]3[C@@H](O[C@@H]3O[C@H](CO)[C@@H](O)[C@H](O)[C@H]3O[C@@H]3O[C@@H](C)[C@H](O)[C@@H](O)[C@H]3O)C[C@]12C [GINSENOSIDE RE] | 92 | 90 | – | – | – | –
7 | CC(C)=CCC[C@](C)(O[C@@H]1O[C@H](CO)[C@@H](O)[C@H](O)[C@H]1O)[C@H]1CC[C@]2(C)[C@@H]1[C@H](O)C[C@@H]1[C@@]3(C)CC[C@H](O)C(C)(C)[C@@H]3[C@@H](O[C@@H]3O[C@H](CO)[C@@H](O)[C@H](O)[C@H]3O)C[C@]12C [GINSENOSIDE RG1] | 30 | 12 | – | – | – | –
8 | CC(C)=CCC[C@](C)(O)[C@H]1CC[C@]2(C)[C@@H]1[C@H](O)C[C@@H]1[C@@]3(C)CC[C@H](O)C(C)(C)[C@@H]3[C@@H](O[C@@H]3O[C@H](CO)[C@@H](O)[C@H](O)[C@H]3O)C[C@]12C [GINSENOSIDE RH1] | 93 | 90 | – | – | – | –
9 | CC(C)=CCC[C@](C)(O[C@@H]1O[C@H](CO[C@@H]2O[C@H](CO)[C@@H](O)[C@H](O)[C@H]2O)[C@@H](O)[C@H](O)[C@H]1O)[C@H]1CC[C@]2(C)[C@@H]1[C@H](O)C[C@@H]1[C@@]3(C)CC[C@H](O[C@@H]4O[C@H](CO)[C@@H](O)[C@H](O)[C@H]4O)C(C)(C)[C@@H]3CC[C@]12C [GYPENOSIDE XVII] | 95 | 91 | – | – | – | –
10 | C[C@]12CCC(=O)C=C1CC[C@@H]1[C@@H]2[C@@H](O)C[C@@]2(C)[C@H]1CC[C@]2(O)C(=O)CO [HYDROCORTISONE] | – | – | – | – | 97 | 99
11 | CC(C)=CCC[C@](C)(O[C@@H]1O[C@H](CO)[C@@H](O)[C@H](O)[C@H]1O)[C@H]1CC[C@]2(C)[C@@H]1[C@H](O)C[C@@H]1[C@@]3(C)CC[C@H](O)C(C)(C)[C@@H]3[C@@H](O[C@@H]3O[C@H](CO)[C@@H](O)[C@H](O)[C@H]3O[C@@H]3OC[C@@H](O)[C@H](O)[C@H]3O)C[C@]12C [NOTOGINSENOSIDE R1] | 87 | 89 | – | – | – | –
12 | CC(C)=CCC[C@](C)(O[C@@H]1O[C@H](CO[C@@H]2O[C@H](CO)[C@@H](O)[C@H](O)[C@H]2O)[C@@H](O)[C@H](O)[C@H]1O)[C@H]1CC[C@]2(C)[C@@H]1[C@H](O)C[C@@H]1[C@@]3(C)CC[C@H](O)C(C)(C)[C@@H]3[C@@H](O[C@@H]3O[C@H](CO)[C@@H](O)[C@H](O)[C@H]3O)C[C@]12C [notoginsenoside-R6] | 32 | 44 | – | – | – | –
